Results reported in ChEMBL document CHEMBL4020718, “Trifluoromethyl arylamides with antileukemia effect and intracellular inhibitory activity over serine/arginine-rich protein kinases (SRPKs)” (Eur J Med Chem, 2017).
The source made the active and inactive calls. The rule behind the calls is not given here.

What was measured:
HL-60 = assay: Cytotoxicity against human HL60 cells assessed as reduction in cell viability up to 200 uM after 48 hrs by MTT assay; type: functional, cell-based
Summary of the method: (§1)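 Cells (7x10^4/well) in RPMI-1640 with 10% FBS, 37 °C, 5% CO2; exposed to compound dilutions 0–200 µM (medium with 10% FBS, 0.4% DMSO) for 48 h. MTT added, 3 h at 37 °C, formazan dissolved in DMSO, absorbance 540 nm. IC50 from concentration–response; means ± standard deviation of three independent experiments.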

NALM-6 = assay: Cytotoxicity against human NALM6 cells assessed as reduction in cell viability up to 200 uM after 48 hrs by MTT assay; type: functional, cell-based; summary of the method: as §1
Jurkat = assay: Cytotoxicity against human Jurkat cells assessed as reduction in cell viability up to 200 uM after 48 hrs by MTT assay; type: functional, cell-based; summary of the method: as §1
Homo sapiens [1] = species: Homo sapiens; assay: Inhibition of SRPK in human NALM6 cells assessed as decrease in RON mRNA expression level at 20 uM after 24 hrs by qRT-PCR analysis; type: cell-based
Summary of the method: (§2)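 Nalm6 given 20 µM for 24 h with 0.4% DMSO control; mRNA isolated with Tri Reagent, quantified spectrophotometrically, integrity checked on 1% agarose, then RT-PCR for target transcripts; one representative of three experiments.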

Homo sapiens [2] = species: Homo sapiens; assay: Inhibition of SRPK in human NALM6 cells assessed as decrease in VEGF mRNA expression level at 20 uM after 24 hrs by qRT-PCR analysis; type: cell-based; summary of the method: as §2
Homo sapiens [3] = species: Homo sapiens; assay: Inhibition of SRPK in human NALM6 cells assessed as decrease in MAP2K2 mRNA expression level at 20 uM after 24 hrs by qRT-PCR analysis; type: cell-based; summary of the method: as §2
Homo sapiens [4] = species: Homo sapiens; assay: Inhibition of SRPK in human NALM6 cells assessed as decrease in MAP2K1 mRNA expression level at 20 uM after 24 hrs by qRT-PCR analysis; type: cell-based; summary of the method: as §2
Homo sapiens [5] = species: Homo sapiens; assay: Inhibition of SRPK in human NALM6 cell lysates assessed as reduction in phospho-SR epitopes signal at 20 uM after 24 hrs by Western blot analysis
Summary of the method: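 Nalm6 treated 24 h at 20 µM (DMSO vehicle control), lysed at 2x10^7 cells/mL in PBS with 1% NP40, 1 mM EDTA, 150 mM NaCl, 10 mM Tris pH 7.4 plus protease/phosphatase inhibitors; on ice 10 min, sonicated, spun 15000 xg; SDS-PAGE, PVDF, milk block overnight, primary and secondary antibody 2 h each; representative of three.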

[6] = Homo sapiens, HL-60, 48 h, read-out: IC50

SMILES	IC50 (HL-60; hl-60)	IC50 (NALM-6; nalm-6)	IC50 (Jurkat; jurkat)	IC50 (HL-60; [6]) [µM]	other results
O=C(Nc1cc(C(F)(F)F)ccc1N1CCCCC1)c1cccnc1Cl	Not Active	Not Active	Not Active	–	–
O=C(Nc1cc(C(F)(F)F)ccc1N1CCCC1)c1ccncc1	Not Active	Not Active	Not Active	–	–
O=C(Nc1cc(C(F)(F)F)ccc1N1CCCCC1)c1ccncc1	–	–	–	38.3	inhibition (Homo sapiens [1]): inactive; inhibition (Homo sapiens [2]): inactive; IC50 (NALM-6; Homo sapiens, NALM-6, 48 h, read-out: IC50): 70.6 µM; IC50 (Jurkat; Homo sapiens, Jurkat, 48 h, read-out: IC50): 75.4 µM; inhibition (Homo sapiens [3]): inactive; inhibition (Homo sapiens [4]): inactive; inhibition (Homo sapiens [5]): Active
CCN(CC)c1ccc(C(F)(F)F)cc1NC(=O)c1ccccc1	Not Active	Not Active	Not Active	–	–
O=C(Nc1cc(C(F)(F)F)ccc1NC1CCCCC1)c1ccccc1	–	Not Active	Not Active	34.9	–
O=C(Nc1cc(C(F)(F)F)ccc1N1CCCCC1)c1ccccc1	Not Active	Not Active	Not Active	–	–
